A selection: hits, their analogues and other compounds. The true share with any hit is near 2.4%.
MDM2 E3 inh: inhibitors of human Mdm2 E3 ubiquitin ligase | Q00987 | cell-based MDM2 ubiquitination luciferase reporter, 2 h; 0 = plate control, 100 = twice control, blank-subtracted | signal enhancement, % at 5 µM | 210,000 tested, 0.11% active | AID 1230;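 active = signal enhancement of 30% or more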;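 also: luminescence tracks abundance of the self-degrading MDM2-luciferase fusion protein; higher signal means inhibition of MDM2 E3 ligase activity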
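Test system: stable mammalian line carrying autodegrading MDM2–luciferase fusion reporter; quantity: 2000 cells in each well; times: 4 h cell settling then 2 h compound exposure, 37 °C; detection: luminescence with SteadyLite reagent, 15 min at room temperature; evaluation: percent signal gain over controls, blank-subtracted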
Autophagy HCS: alters autophagy in cells | MEF GFP-LC3 puncta imaging; test concentration mostly 10 µM | calls only at 10 µM (by protocol) | 190,000 tested, 0.98% active;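 active = percentage of spot-positive cells more than 3 SD above its plate mean, without a fluorescence outlier flag or 80% toxicity; inconclusive = no clear call, values can overlap the other calls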
TNF death inh: TNF-alpha cell death inhibition in Jurkat FADD-/- cells; 220,000 tested, 0.068% active; Jurkat FADD-/- TNF necroptosis rescue, ATP luminescence, 24 h; 0 = TNF only, 100 = no-TNF cells; AID 463075; activation (protection from cell death), % at 10 µM;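 active = activation, meaning protection from cell death, of at least 50% relative to plate controls; inactive = activation below 50%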;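 also: necroptosis triggered by 40 ng/mL TNF-alpha added together with compound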
zVAD death inh: L929 zVAD cell death inhibition; L929 zVAD necroptosis rescue, ATP luminescence, 24 h; with zVAD 60 µM; viability rescue, % at 10 µM; 220,000 tested, 0.38% active; AID 1377;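 active = activation, scaled between plate controls, above about 75%, limit read from the data; inactive = activation under that limit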
Dynein cargo inh: dynein cargo transport inhibition; 3617.4 mouse cells, GR-EGFP nuclear translocation imaging; test concentration mostly 20 µM; stimulated with dexamethasone, 1 µM; hits give low values; z-score, hits read low; 220,000 tested, 0.47% active; AID 1381;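 active = plate z-score of nuclear minus cytoplasmic receptor signal below a set negative limit, without overly bright fluorescence or cell loss, cut at about -3.5 in these data, passing the limit was not always enough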;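 also: z-score of nuclear minus cytoplasmic ring GR-EGFP intensity difference per well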
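Buffer or medium: tet-free, stripped-serum medium; Also added: dexamethasone, 1.0 µM final; Technique: high-content fluorescence imaging after fixation; Times: 48 h induction, 1 h compound, 30 min dex at 37 °C; Read-out: per-cell GR-EGFP intensity, nucleus versus surrounding cytoplasmic ring, well-averaged.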
Hck Nef HTS: human Hck-Nef kinase inhibition. inhibition, % at 20 µM. 220,000 tested, 0.68% active. P08631. AID 463187. Recombinant Hck-YEEI plus Nef, Z-Lyte FRET kinase assay;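 active = Hck-Nef kinase inhibition above about 50%, limit read from the data; inactive = inhibition below that limit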
Target sequence (P08631 whole entry, looked up): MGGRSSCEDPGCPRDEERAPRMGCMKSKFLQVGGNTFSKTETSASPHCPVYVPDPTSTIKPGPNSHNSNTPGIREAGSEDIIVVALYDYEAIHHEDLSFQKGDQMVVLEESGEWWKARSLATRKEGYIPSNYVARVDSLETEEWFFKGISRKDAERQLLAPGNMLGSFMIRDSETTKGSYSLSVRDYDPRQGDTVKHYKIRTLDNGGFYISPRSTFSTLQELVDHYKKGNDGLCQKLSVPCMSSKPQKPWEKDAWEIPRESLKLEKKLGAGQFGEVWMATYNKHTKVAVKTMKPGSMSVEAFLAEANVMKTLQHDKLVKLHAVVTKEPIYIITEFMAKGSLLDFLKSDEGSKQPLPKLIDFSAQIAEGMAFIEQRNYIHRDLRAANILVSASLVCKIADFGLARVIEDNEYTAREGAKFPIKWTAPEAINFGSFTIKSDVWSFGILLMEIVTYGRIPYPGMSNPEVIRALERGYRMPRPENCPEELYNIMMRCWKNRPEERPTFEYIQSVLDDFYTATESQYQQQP
Dynein confirm: dynein cargo transport inhibition, confirmation. shares compounds with Dynein cargo inh. calls only at 20 µM. AID 463116. 1,000 tested, 69% active. 3617.4 GR-EGFP nuclear translocation imaging, dexamethasone-induced;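 active = inhibition of receptor movement into the nucleus at or above a set limit in both runs, with normal cell brightness and cell count; inconclusive = limit reached in only one run, brightness and count normal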;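 also: dexamethasone at 1 µM final in well for 30 min; nuclear minus cytoplasmic GR-EGFP mean intensity difference in channel 2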
Hck Nef conf: confirmation of Hck-Nef kinase inhibitors. shares compounds with Hck Nef HTS. AID 463188. Recombinant Hck-YEEI:Nef, Z-Lyte FRET kinase assay. 1,300 tested, 28% active. calls only at 10 µM;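 active = average inhibition of at least 50%, with Z-scores no higher than 3 in both the phospho-tyrosine peptide and fluorescence counterscreens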
Large screens that a line does not name were inactive (follow-up assays come after a bar, where shown).

C=C1CC(C(=O)N/N=C/c2ccccc2)C1	none
O=C1C=C(NC2=CC3OC(c4ccccc4)OCC3OC2=O)CCC1 (configuration not stated)	Dynein cargo inh -4.4 | Dynein confirm active
CCn1c(=O)n(CC(=O)Nc2cccc(OC)c2)c(=O)c2ccccc21	none
CCOC(=O)c1c(NC(=O)/C=C/C(=O)O)sc(C)c1-c1ccc(Cl)cc1	Dynein cargo inh -8.2, Hck Nef HTS 107 | Dynein confirm active | Hck Nef conf active
CCC(C)N(C(=O)COc1ccc(NC(C)=O)cc1)C1CCS(=O)(=O)C1 (configuration not stated)	none
Cc1cc(N2CCC3(CC2)OCCO3)n2nc(C)c(-c3ccc(Cl)cc3)c2n1	none (no result: MDM2 E3 inh)
COc1ccc(/C=C(/C(=O)c2cccs2)N2C=CC=CC2=C(C#N)C#N)cc1	Dynein cargo inh -3.6 | Dynein confirm inconclusive
CCN(CC)Cc1cc(O)c(CN(CC)CC)cc1O	Dynein cargo inh -4.9 | Dynein confirm active
Cc1cc(C=C2C(=O)c3ccccc3C2=O)c(C)n1-c1ccc(C(=O)O)cc1	none
COc1ccccc1/C=C/CN1CCCC(CCC(=O)NCc2ccccc2F)C1 (configuration not stated)	none
COCCCNc1c2c3c(cccc3[nH]c1=O)C(=O)c1ccccc1-2	Autophagy HCS inconclusive, Dynein cargo inh -4.9 | Dynein confirm active
O=C(CCl)N(CCCNC(=O)C(F)(F)F)c1ccc([N+](=O)[O-])cc1	Dynein cargo inh -5 (no result: Autophagy HCS) | Dynein confirm active
CCOC(=O)c1cnc2ccc(OC)cc2c1Nc1ccc2c(c1)OCCO2	none
Nc1nc(Sc2ccc(C(F)(F)F)cc2[N+](=O)[O-])n[nH]1	none
Cc1cc(-c2nnc(-c3ccccc3)c(-c3ccccc3)n2)c(C)o1	Dynein cargo inh -3.7 | Dynein confirm inactive
COc1ccc(NC(=O)/C(Cl)=C(/Cl)S(=O)(=O)Cc2ccc(C)cc2)cn1	Dynein cargo inh -5 | Dynein confirm inactive
COC(=O)c1cc(=O)n(Cc2ccc3c(c2)OCO3)c(=Nc2ccc(F)c(Cl)c2)s1	Dynein cargo inh -3.6 | Dynein confirm active
Nc1nc(CCl)nc(Nc2ccc3ccccc3c2)n1	Dynein cargo inh -4.3 (no result: Autophagy HCS) | Dynein confirm active
N#Cc1cc([N+](=O)[O-])ccc1NC(=O)COC(=O)CCC1CCCCC1	none
O=C(Cn1cccc1C(=O)c1ccccc1)NCCCN1CCOCC1	none
O=C(c1ccccc1)c1nccn1-c1ccc(Cl)nn1	none (no result: Autophagy HCS)
CSc1sc(C)cc1/C=N/O	none (no result: zVAD death inh)
CCOc1ccc(OCCSc2nnnn2C2CCCCC2)cc1	none
COC1=C(C)C(O)=C(C(=O)/C=C/c2ccccc2)C(=O)C1(C)C	Dynein cargo inh -5.2 (no result: Autophagy HCS) | Dynein confirm active
CC(C)N1C/C(=C/c2cccnc2)C(=O)/C(=C/c2cccnc2)C1	Dynein cargo inh -4.2 | Dynein confirm active
CCN1C(=O)/C(=C/C=C2/Sc3ccccc3N2CCO)SC1=S	none
CCOCCCNC(=O)C(NC(=O)c1ccc2c(c1)OCO2)c1ccc(OC)cc1 (configuration not stated)	none
COC(=O)c1cc(=O)n(Cc2cccs2)c(=NCc2cccs2)s1	none
Cn1cc(Br)c(C(=O)Nc2c(F)c(F)c(F)c(F)c2F)n1	none
CC1OC(OC2C(OC3C(O[C@H]4CC[C@]5(C)C6C=C[C@]78OC[C@@]9(CC[C@@H](C)[C@H](C)C97)[C@H](O)C[C@@]8(C)[C@]6(C)CC[C@H]5C4(C)C)OC(C)C(O)C3O)OC(CO)C(O)C2O)C(O)C(O)C1O (some centres not stated)	Dynein cargo inh -3.9 (no result: Autophagy HCS) | Dynein confirm inactive
CCn1c(=O)cc(C(=O)OC)sc1=Nc1ccc(F)c(F)c1	Dynein cargo inh -3.9 | Dynein confirm active
CN(C)S(=O)(=O)c1cc(NC(=O)COC(=O)c2ccc3c(c2)OCO3)ccc1Cl	none
Cc1nn(-c2ccccc2)c(Cl)c1CN(C(=O)CCl)c1ccc(Cl)cc1	Dynein cargo inh -3.9 | Dynein confirm active
Cc1cccc(NC(=O)COC(=O)c2cc3ccccc3oc2=O)c1	none
COC(=O)CS(=O)(=O)c1nnc([C@H](Cc2ccccc2)NC(=O)OC(C)(C)C)o1	Dynein cargo inh -3.9 | Dynein confirm active
C=CCn1c(SCC(=O)c2c(N)n(CCC)c(=O)n(C)c2=O)nnc1-c1ccncc1	none
C[C@H]1CC[C@H]2C(=O)N3[C@H](c4cccc(N5CCCC5=O)c4)[C@@H](C)CC[C@H]3C(=O)N2[C@@H]1c1cccc(N2CCCC2=O)c1	none (no result: MDM2 E3 inh)
Cc1nc([N+](=O)[O-])c(Br)n1CC(=O)c1ccc(Cl)cc1	Dynein cargo inh -6.5 | Dynein confirm active
O=[N+]([O-])c1ccc(C2=NN(c3ccccc3)C(c3ccco3)C2)cc1 (configuration not stated)	none (no result: Autophagy HCS) | Dynein confirm inactive
Nc1c(C(=O)N/N=C/c2ccc(F)cc2)oc2nc(-c3ccccc3)cc(-c3ccco3)c12	none (no result: Autophagy HCS) | Dynein confirm inactive
CCc1ccc(NS(=O)(=O)c2cccs2)cc1	none | Dynein confirm inactive
O=C(CSc1nccc(-c2ccc(Br)cc2)n1)NCCc1ccccc1	none (no result: Dynein cargo inh)
COc1ccc(CC(=O)Nc2cccc(/C(C)=N/NC(=O)c3cccc([N+](=O)[O-])c3)c2)cc1	none
CC(=O)NC(Cc1ccccc1)C(=O)N1CCN(C(=O)c2ccco2)CC1 (configuration not stated)	none
C=CCn1c(Sc2ncc([N+](=O)[O-])s2)n[nH]c1=O	Dynein cargo inh -5.7 (no result: Autophagy HCS) | Dynein confirm active
Nc1nc(Sc2c([N+](=O)[O-])cc(C(F)(F)F)cc2[N+](=O)[O-])n[nH]1	Dynein cargo inh -7.1 (no result: Autophagy HCS) | Dynein confirm active
Cc1ccc(S(=O)(=O)/N=c2\ccc(Cl)cn2C(F)F)cc1	Dynein cargo inh -3.8 | Dynein confirm inactive
CC(=O)NC(CSC(CC(=O)c1ccco1)c1ccc(C)cc1)C(=O)O (configuration not stated)	Dynein cargo inh -4.3 | Dynein confirm inactive
COC(=O)[C@@]1(Cc2ccccc2)[C@@H]2C(=CC(=O)[C@H]2CC(=O)C(=O)N(C)C)CN1C(=O)c1ccccc1	Dynein cargo inh -5.2 (no result: MDM2 E3 inh) | Dynein confirm active
Cn1c(-c2ccccc2)c(C(=O)CCl)c2ccccc21	Dynein cargo inh -3.8 | Dynein confirm active
CCCCN=c1sc(C(=O)OC)cc(=O)n1CCCC	none
CC(C)N1C/C(=C/c2ccsc2)C(=O)/C(=C/c2ccsc2)C1	Dynein cargo inh -3.8 | Dynein confirm active
N#CC(C#N)=C1C=CC=CN1/C(=C\c1ccco1)C(=O)c1ccccc1	Dynein cargo inh -3.8 | Dynein confirm active
CCc1oc(C(=O)O)cc1CN(CC)CC	none
CCOc1ccc2nc(Nc3nc(CSc4nnnn4-c4ccccc4)cc(=O)[nH]3)nc(C)c2c1	none
CCOC(=O)c1c(C)oc2c1c(C(c1cccnc1)N1CCOCC1)c(O)c1ccccc12 (configuration not stated)	Dynein cargo inh -3.7 | Dynein confirm inconclusive
Cc1nc([N+](=O)[O-])c(Br)n1Cc1ccc(Cl)c(Cl)c1	Dynein cargo inh -4.2 | Dynein confirm active
CCc1nnc(NC(=O)CSc2nccn2-c2cc(C)cc(C)c2)s1	none
CC1=NN(c2cccc(C(=O)O)c2)C(=O)/C1=C\C=C/c1ccccc1	MDM2 E3 inh 31, Dynein cargo inh -5.6, Hck Nef HTS 59 | Dynein confirm active | Hck Nef conf inactive
